Values after ≈ are worked out from the molar mass of the structure shown.
Experiments:
Escherichia coli = assay: Antibacterial activity against Escherichia coli ATCC 25922; type: functional; details: for MIC: Escherichia coli, ATCC 25922
In short: (§1)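 MIC by serial dilution in Mueller-Hinton broth tubes, pH adjusted to 5.0 with phosphate buffer. A standardized bacterial suspension was inoculated and incubated 16-18 h at 37 °C, and MIC was read as the lowest concentration with no visible growth. Zones were also measured in agar wells on seeded plates, with compounds in DMSO and a DMSO control, triplicate plates, 37 °C for 3-4 days.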

Staphylococcus aureus = assay: Antibacterial activity against Staphylococcus aureus ATCC 25923; type: functional; details: for MIC: Staphylococcus aureus, ATCC 25923; in short: as §1
Pseudomonas aeruginosa = assay: Antibacterial activity against Pseudomonas aeruginosa ATCC 27853; type: functional; details: for MIC: Pseudomonas aeruginosa, ATCC 27853; in short: as §1
Klebsiella pneumoniae = assay: Antibacterial activity against Klebsiella pneumoniae; type: functional; details: for MIC: Klebsiella pneumoniae; in short: as §1
Aspergillus flavus = assay: Antifungal activity against Aspergillus flavus NCIM 524; type: functional; details: for MIC: Aspergillus flavus, NCIM 524
In short: (§2)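 Agar-well diffusion on Sabouraud agar at pH 5.7. Plates were lawned with a saline spore suspension (one loopful in 3 ml), decanted and dried 1 h at 37 °C. Compounds in DMSO went into punched wells, with a DMSO solvent control. Plates were run in triplicate and kept at 37 °C for 3-4 days, with inhibition-zone diameter as read-out.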

Aspergillus fumigatus = assay: Antifungal activity against Aspergillus fumigatus NCIM 902; type: functional; details: for MIC: Aspergillus fumigatus, NCIM 902
Talaromyces marneffei = assay: Antifungal activity against Penicillium marneffei; type: functional; details: for MIC: Talaromyces marneffei; in short: as §2
Trichophyton benhamiae = assay: Antifungal activity against Trichophyton mentagrophytes; type: functional, Arthroderma benhamiae; details: for MIC: Trichophyton benhamiae; in short: as §2

| Structure (SMILES) | inhibition zone (IZ) (Escherichia coli) [mm] | MIC (Escherichia coli) [µg/mL] | inhibition zone (IZ) (Staphylococcus aureus) [mm] | MIC (Staphylococcus aureus) [µg/mL] | inhibition zone (IZ) (Pseudomonas aeruginosa) [mm] | MIC (Pseudomonas aeruginosa) [µg/mL] | inhibition zone (IZ) (Klebsiella pneumoniae) [mm] | MIC (Klebsiella pneumoniae) [µg/mL] | inhibition zone (IZ) (Aspergillus flavus) [mm] | MIC (Aspergillus flavus) [µg/mL] | inhibition zone (IZ) (Aspergillus fumigatus) [mm] | MIC (Aspergillus fumigatus) [µg/mL] | inhibition zone (IZ) (Talaromyces marneffei) [mm] | MIC (Talaromyces marneffei) [µg/mL] | inhibition zone (IZ) (Trichophyton benhamiae) [mm] | MIC (Trichophyton benhamiae) [µg/mL] |
| --- | --- | --- | --- | --- | --- | --- | --- | --- | --- | --- | --- | --- | --- | --- | --- | --- |
| CSc1ccc(OCc2nnc3sc(-c4ccc(C)cc4)nn23)cc1 | 16 | 6.25 (≈ 17 µM) | 16 | 6.25 (≈ 17 µM) | 16 | 6.25 (≈ 17 µM) | 16 | 6.25 (≈ 17 µM) | 16 | 6.25 (≈ 17 µM) | 16 | 6.25 (≈ 17 µM) | 16 | 6.25 (≈ 17 µM) | 16 | 6.25 (≈ 17 µM) |
| CSc1ccc(OCc2nnc3sc(-c4cccc(Cl)c4Cl)nn23)cc1 | 16 | 6.25 (≈ 14.8 µM) | 16 | 6.25 (≈ 14.8 µM) | 16 | 6.25 (≈ 14.8 µM) | 16 | 6.25 (≈ 14.8 µM) | 16 | 6.25 (≈ 14.8 µM) | 16 | 6.25 (≈ 14.8 µM) | 16 | 6.25 (≈ 14.8 µM) | 16 | 6.25 (≈ 14.8 µM) |
| CSc1ccc(OCc2nnc3sc(Cc4ccccc4)nn23)cc1 | 16 | 6.25 (≈ 17 µM) | 16 | 6.25 (≈ 17 µM) | 16 | 6.25 (≈ 17 µM) | 16 | 6.25 (≈ 17 µM) | 16 | 6.25 (≈ 17 µM) | 16 | 6.25 (≈ 17 µM) | 16 | 6.25 (≈ 17 µM) | 16 | 6.25 (≈ 17 µM) |
| CS(=O)(=O)c1ccc(OCc2nnc3sc(-c4ccccc4Cl)nn23)cc1 | 11 | 12.5 (≈ 29.7 µM) | 11 | 12.5 (≈ 29.7 µM) | 11 | 12.5 (≈ 29.7 µM) | 11 | 12.5 (≈ 29.7 µM) | 11 | 12.5 (≈ 29.7 µM) | 11 | 12.5 (≈ 29.7 µM) | <10 | 25 (≈ 59.4 µM) | 11 | 12.5 (≈ 29.7 µM) |
| CS(=O)(=O)c1ccc(OCc2nnc3sc(-c4cccc(Cl)c4)nn23)cc1 | 11 | 12.5 (≈ 29.7 µM) | 11 | 12.5 (≈ 29.7 µM) | 11 | 12.5 (≈ 29.7 µM) | 11 | 12.5 (≈ 29.7 µM) | 11 | 12.5 (≈ 29.7 µM) | 11 | 12.5 (≈ 29.7 µM) | <10 | 25 (≈ 59.4 µM) | 11 | 12.5 (≈ 29.7 µM) |
| CS(=O)(=O)c1ccc(OCc2nnc3n2N=C(c2ccc(Cl)cc2Cl)CS3)cc1 | 11 | 12.5 (≈ 26.6 µM) | 11 | 12.5 (≈ 26.6 µM) | 11 | 12.5 (≈ 26.6 µM) | 11 | 12.5 (≈ 26.6 µM) | 11 | 12.5 (≈ 26.6 µM) | 11 | 12.5 (≈ 26.6 µM) | <10 | 25 (≈ 53.3 µM) | 11 | 12.5 (≈ 26.6 µM) |
| CS(=O)(=O)c1ccc(OCc2nnc3sc(Cc4ccccc4)nn23)cc1 | 11 | 12.5 (≈ 31.2 µM) | 11 | 12.5 (≈ 31.2 µM) | 11 | 12.5 (≈ 31.2 µM) | 11 | 12.5 (≈ 31.2 µM) | 11 | 12.5 (≈ 31.2 µM) | 11 | 12.5 (≈ 31.2 µM) | <10 | 25 (≈ 62.4 µM) | 11 | 12.5 (≈ 31.2 µM) |
| CSc1ccc(OCc2nnc3sc(-c4ccc(N)cc4)nn23)cc1 | 16 | 6.25 (≈ 16.9 µM) | 16 | 6.25 (≈ 16.9 µM) | 16 | 6.25 (≈ 16.9 µM) | 16 | 6.25 (≈ 16.9 µM) | 16 | 6.25 (≈ 16.9 µM) | 16 | 6.25 (≈ 16.9 µM) | 16 | 6.25 (≈ 16.9 µM) | 16 | 6.25 (≈ 16.9 µM) |
| CCSc1ccc(OCc2nnc3sc(-c4ccccc4)nn23)cc1 | 16 | 6.25 (≈ 17 µM) | 16 | 6.25 (≈ 17 µM) | 16 | 6.25 (≈ 17 µM) | 16 | 6.25 (≈ 17 µM) | 16 | 6.25 (≈ 17 µM) | 16 | 6.25 (≈ 17 µM) | 16 | 6.25 (≈ 17 µM) | 16 | 6.25 (≈ 17 µM) |
| CS(=O)(=O)c1ccc(OCc2nnc3sc(-c4ccccc4)nn23)cc1 | 11 | 12.5 (≈ 32.3 µM) | 11 | 12.5 (≈ 32.3 µM) | 11 | 12.5 (≈ 32.3 µM) | 11 | 12.5 (≈ 32.3 µM) | 11 | 12.5 (≈ 32.3 µM) | 11 | 12.5 (≈ 32.3 µM) | <10 | 25 (≈ 64.7 µM) | 11 | 12.5 (≈ 32.3 µM) |
| CS(=O)(=O)c1ccc(OCc2nnc3n2N=C(c2ccc(O)c(C(N)=O)c2)CS3)cc1 | 11 | 12.5 (≈ 27.2 µM) | 11 | 12.5 (≈ 27.2 µM) | 11 | 12.5 (≈ 27.2 µM) | 11 | 12.5 (≈ 27.2 µM) | 11 | 12.5 (≈ 27.2 µM) | 11 | 12.5 (≈ 27.2 µM) | <10 | 25 (≈ 54.4 µM) | 11 | 12.5 (≈ 27.2 µM) |
| COc1ccc(-c2nn3c(COc4ccc(SC)cc4)nnc3s2)cc1 | 16 | 6.25 (≈ 16.3 µM) | 16 | 6.25 (≈ 16.3 µM) | 16 | 6.25 (≈ 16.3 µM) | 16 | 6.25 (≈ 16.3 µM) | 16 | 6.25 (≈ 16.3 µM) | 16 | 6.25 (≈ 16.3 µM) | 16 | 6.25 (≈ 16.3 µM) | 16 | 6.25 (≈ 16.3 µM) |

Reference: ChEMBL document CHEMBL1143805, “Synthesis and antimicrobial activities of some novel 1,2,4-triazolo[3,4-b]-1,3,4-thiadiazoles and 1,2,4-triazolo[3,4-b]-1,3,4-thiadiazines carrying thioalkyl and sulphonyl phenoxy moieties” (2007)
